# Measured values published in paper PMC7489285 (Molecular cancer therapeutics, 2012).
# Columns and labels:
# [1] = test system: neuronal tubulin; test: fluorescence-enhanced tubulin polymerization assay; assay type: biochemical; details: ratio of tubulin polymerization ED50 values
# [2] = test system: 231-BR cells; test: MTT in vitro cytotoxicity assay; assay type: cell-based; details: Homo sapiens, 72 h, read-out: IC50 values and maximal toxicity
# How it was run: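 231-BR cells seeded at 2,000/well 24 h before compound addition. Ethanol drug stocks were serially diluted into culture medium and added to triplicate wells, then cultured 72 h. Viable cells were read by MTT, normalized to drug-free viable cells at endpoint. At least 3 independent experiments.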
# [3] = test system: 231-BR primary tumors; test: breast primary tumor model; assay type: in vivo, mouse
# [4] = test system: intracerebrally implanted MDA-MB-435, Lu7187 and Lu7466 tumor cells; details: cited from earlier work; for growth of intracerebrally implanted tumor cells: MDA-MB-435, Lu7187 and Lu7466 cells
# [5] = test system: experimental brain metastases; details: 2 experimental brain metastasis models, radiolabeled drug; cited from earlier work
# [6] = test system: 231-BR brain metastases; test: experimental brain metastasis model; assay type: in vivo, mouse
# [7] = test system: breast cancer brain metastases; details: phase II, cited from earlier work
# [8] = test system: breast cancer brain metastases; details: phase II, cited from earlier work; remark: listed apart in the source
# [9] = mice, favorable half-life; cited from earlier work
smiles,measurement,setting,value
CC(=O)O[C@@]12CO[C@@H]1C[C@H](O)[C@@]1(C)C(=O)[C@H](O)C3=C(C)[C@@H](OC(=O)[C@H](O)[C@@H](NC(=O)OC(C)(C)C)c4ccccc4)C[C@@](O)([C@@H](OC(=O)c4ccccc4)[C@H]21)C3(C)C [Docetaxel],ED50 compound/ ED50 paclitaxel,[1],1.07
same,IC50,[2],< 0.01 µM
CC(=O)O[C@H]1C(=O)[C@@]2(C)[C@H]([C@H](OC(=O)c3ccccc3)[C@]3(O)C[C@H](OC(=O)[C@H](O)[C@@H](NC(=O)c4ccccc4)c4ccccc4)C(C)=C1C3(C)C)[C@]1(OC(C)=O)CO[C@@H]1C[C@@H]2O [Paclitaxel],amount of acetylated tubulin-α in primary tumors,"[3]; 18 mg/kg i.v. every 4 days ×3, immunofluorescence",increase
same,estimated tumor growth rate (slope) of log10 tumor volume,"[3]; 18 mg/kg i.v. every 4 days ×3 from day 37, days 41 to 48",−0.0450 ± 0.00743
same,growth of intracerebrally implanted tumor cells,[4],nonsignificant effects
same,experimental lesions with sufficient uptake to show a cytotoxic response,[5],10%
same,prevention of brain metastatic colonization,"[6]; 18 mg/kg ×3, early or late, all points not significant",ineffective
same,"Ki67-positive 231-BR cells in brain metastases (proliferation), mean","[6]; day 28, 48 hours after final late 18 mg/kg treatment, vehicle 56.0% ± 2.22%",54.4% ± 1.91%
same,IC50,[2],< 0.01 µM
C=CC[C@H]1C(=O)C(C)(C)[C@@H](O)CC(=O)O[C@H](c2ccc3sc(C)nc3c2)C[C@@H]2O[C@]2(C)CCC[C@H](C)[C@@H]1O [Sagopilone],patients achieving partial responses,"[7]; progressive brain metastases after whole brain radiation therapy, two patients",13.3%
same,median progression-free survival,[7],1.4 months
same,overall survival,[7],5.3 months
same,growth of intracerebrally implanted tumor cells,[4],reduced the growth
same,weight loss,[4],6%
same,BBB penetration,"[4]; mice, favorable AUC and half-life",crossed the BBB
C/C(=C\c1csc(C)n1)[C@@H]1C[C@@H]2O[C@]2(C)CCC[C@H](C)[C@H](O)[C@@H](C)C(=O)C(C)(C)[C@@H](O)CC(=O)N1 [ixabepilone],toxicity of initial doses,"[6]; mice, initial 2 doses of 5 mg/kg",significant toxicity
same,IC50,[2],< 0.01 µM
C/C(=C\c1csc(C)n1)[C@@H]1C[C@@H]2O[C@]2(C)CCC[C@H](C)[C@H](O)[C@@H](C)C(=O)C(C)(C)[C@@H](O)CC(=O)O1 [patupilone],"partial responses, patients",[8]; 6 of 31,19%
same,"stable disease, patients",[8]; 9 of 31,29%
same,incidence of peripheral neuropathy,[8],27%
same,brain distribution,[9],Significant brain distribution
